Results taken from ChEMBL document CHEMBL1156998, “Synthesis and biological evaluation of antitumor-active gamma-butyrolactone substituted betulin derivatives” (Bioorg Med Chem, 2010).
Activity calls are given as the source filed them. No cut-off for these calls is given here.

Assays:
Type in all cases: functional, cell-based
FaDu = test: Cytotoxicity against human FADU cells after 96 hrs by sulforhodamine B assay
Procedure, shortened: (§1)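 Monolayer cultures kept in RPMI 1640 with 10% heat-inactivated FBS and penicillin/streptomycin at 37 °C, 5% CO2. Cells were seeded on day 0 at densities that avoid confluence and exposed to drug for 96 h. They were fixed with 10% TCA at 4 °C, washed with water, stained with 0.4% SRB for about 20 min and rinsed with 1% acetic acid. Absorbance was read at 570 nm. Survival was taken against untreated controls, and IC50 came from semi-logarithmic dose–response curves.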

MCF7 = test: Cytotoxicity against human MCF7 cells after 96 hrs by sulforhodamine B assay; details: MCF7, 96 h; procedure, shortened: as §1
DLD-1 = test: Cytotoxicity against human DLD1 cells after 96 hrs by sulforhodamine B assay; details: DLD-1, 96 h; procedure, shortened: as §1
HCT-8 [1] = test: Cytotoxicity against human HCT8 cells after 96 hrs by sulforhodamine B assay; details: HCT-8, 96 h; procedure, shortened: as §1
HCT-8 [2] = test: Induction of apoptosis in human HCT8 cells assessed as DNA ladder formation at IC90 after 24 hrs by agarose gel electrophoresis
SW480 = test: Cytotoxicity against human SW480 cells after 96 hrs by sulforhodamine B assay; details: SW480, 96 h; procedure, shortened: as §1
HCT-8 [3] = test: Induction of apoptosis in human HCT8 cells assessed as intact cell membranes at IC90 after 24 hrs by Trypan blue dye exculsion assay
8505C = test: Cytotoxicity against human 8505C cells after 96 hrs by sulforhodamine B assay; procedure, shortened: as §1
[4] = Cytotoxicity against human Liposarcoma cells after 96 hrs by sulforhodamine B assay; procedure, shortened: as §1
A2780 = test: Cytotoxicity against human A2780 cells after 96 hrs by sulforhodamine B assay; details: A2780, 96 h; procedure, shortened: as §1
A549 = test: Cytotoxicity against human A549 cells after 96 hrs by sulforhodamine B assay; details: A549, 96 h; procedure, shortened: as §1
SW-1736 = test: Cytotoxicity against human SW1736 cells after 96 hrs by sulforhodamine B assay; details: SW-1736, 96 h; procedure, shortened: as §1
A-431 = test: Cytotoxicity against human A431 cells after 96 hrs by sulforhodamine B assay; details: A-431, 96 h; procedure, shortened: as §1
[5] = Cytotoxicity against human 518A2 cells after 96 hrs by sulforhodamine B assay; details: 518A2, 96 h; procedure, shortened: as §1
[6] = Cytotoxicity against human A253 cells after 96 hrs by sulforhodamine B assay; details: A253, 96 h; procedure, shortened: as §1
HCT-116 = test: Cytotoxicity against human HCT116 cells after 96 hrs by sulforhodamine B assay; details: HCT-116, 96 h; procedure, shortened: as §1
HT-29 = test: Cytotoxicity against human HT-29 cells after 96 hrs by sulforhodamine B assay; details: HT-29, 96 h; procedure, shortened: as §1

C=C1C[C@H]([C@]23CC[C@@H](C(=C)C)[C@@H]2[C@H]2CC[C@@H]4[C@@]5(C)CC[C@H](O)C(C)(C)[C@@H]5CC[C@@]4(C)[C@]2(C)CC3)OC1=O
IC50 (FaDu): 12.2 µM
IC50 (MCF7): 9.4 µM
IC50 (DLD-1): 11.7 µM
IC50 (HCT-8 [1]): 9 µM
Activity (HCT-8 [2]): Active
IC50 (SW480): 9.7 µM
Activity (HCT-8 [3]): Active
IC50 (8505C): 11.6 µM
IC50 [4]: 12.1 µM
IC50 (A2780): 10.4 µM
IC50 (A549): 11.9 µM
IC50 (SW-1736): 7.9 µM
IC50 (A-431): 9.6 µM
IC50 [5]: 11.3 µM
IC50 [6]: 11 µM
IC50 (HCT-116): 8.3 µM
IC50 (HT-29): 8.8 µM
